Measured values collected from several papers.
Lines come from different studies, so protocols differ.
Target: AP2-associated protein kinase 1 (AAK1, Homo sapiens, UniProt Q2M2I8)

| Compound | effect on | technique | concentration | remaining binding |
| --- | --- | --- | --- | --- |
| O=C(Nc1c[nH]nc1C(=O)NC1CCNCC1)c1cc(F)cc(F)c1 | binding | competition with immobilised ligand | 1 µM | 100% |
| O=C(Nc1cccnn1)N1CC(C/C=C/c2cncc(Oc3ccc(C(F)(F)F)cn3)n2)C1 | cell-free assay | competition with immobilised ligand | 1 µM | 100% |
| FC(F)(F)Oc1cccc(-c2cnc3ccc(-c4ccncc4)nn23)c1 | cell-free assay | competition with immobilised ligand | 5 µM | 14% |
| COc1ccnn2ncc(-c3ccnc(N(C)C)n3)c12 | binding |  | 1 µM | 100% |
| O=C(c1ccc(Nc2ncc(Cl)c(-c3ccc(Cl)s3)n2)cc1)N1CCC(N2CCCC2)CC1 | binding | competition with immobilised ligand | 1 µM | 41% |
| N#CC1(c2ccccn2)CCN(Cc2cc(C(=O)N3CCCC3)c(=O)n3ccccc23)CC1 | binding |  | 1 µM | 100% |
| COc1cnc(Nc2cccc(S(N)(=O)=O)c2)nc1N1CCN(c2ccccc2)CC1 | binding | competition with immobilised ligand | 1 µM | 73% |
| C[C@@H]1CCN(c2nccc(-c3cnn4ncccc34)n2)C1 | binding |  | 1 µM | 71% |
| Cc1nccc(COC(=O)N2C[C@@H]3[C@@H](CNC(=O)c4ccc5[nH]nnc5c4)[C@@H]3C2)n1 | binding |  | 1 µM | 100% |
| CN(C)c1ncc(F)c(-c2cnn3ncccc23)n1 | binding |  | 1 µM | 89% |
| C=CC(=O)N1CCC(C(=O)NCC(=O)N2CCN(c3nc(-c4cnc(N)nc4C(F)F)nc(N4CCOCC4)n3)CC2)CC1 | binding | competition with immobilised ligand | 1 µM | 100% |
| O=c1nc(-c2ccccn2)sc2ccccc12 | binding |  | 1 µM | 100% |
| c1cncc(-c2cccc(Nc3nccc(NC4CCCCC4)n3)c2)c1 | binding | competition with immobilised ligand | 10 µM | 33% |
| N[C@@H]1CCN(c2nccc(-c3cnn4ncccc34)n2)C1 | binding |  | 1 µM | 73% |
| CCN1CCN(Cc2ccc(C(=O)Nc3ccc(C)c(Oc4ccc5c(c4)CC(=O)N5)c3)cc2C(F)(F)F)CC1 | binding | competition with immobilised ligand | 1 µM | 100% |
| CN(C(=O)c1ccccc1)c1cc(N(C)c2ccc3c(c2)CCc2ccc(C(=O)NCCN4CCOCC4)cc2C3=O)ccc1F | binding |  | 1 µM | 100% |
| O=C(NCCCN1CCOCC1)c1ccc(Nc2nccc(-c3cc4ccccc4s3)n2)cc1 | binding | competition with immobilised ligand | 1 µM | 27% |
| CN(c1nccc(-c2cnn3ncccc23)n1)C1CC1 | binding |  | 1 µM | 100% |
| CNC(=O)[C@@H]1CC[C@@H](n2c(-c3ccc4cnccc4c3)nc3ccc(C(=O)NCc4cccc(C(N)=O)c4)cc32)C1 | binding | competition with immobilised ligand | 1 µM | 93% |
| O=C(NCc1ncc(C(F)(F)F)cc1Cl)c1ccc2c(c1)C1(CCS(=O)(=O)CC1)[C@H](C1CC1)N2S(=O)(=O)c1ccc(F)cc1 | binding |  | 1 µM | 99% |
| Cc1cnn2ncc(-c3ccnc(N(C)C)n3)c2c1 | binding |  | 1 µM | 91% |
| O=C(NCCCN1CCOCC1)c1ccc(Nc2ncc(Cl)c(-c3ccc(Cl)s3)n2)cc1 | binding | competition with immobilised ligand | 1 µM | 35% |
